Compound activity from PubChem BioAssay.
Hits are enriched below; roughly 1.4% of the tested compounds scored in any of these assays.
NR2E3 ag-1: activates human NR2E3 receptor; actives 0.35% (n = 360,000); Q9Y5X4; inhibition of corepressor binding, % at 3.98 µM; CHO-S Gal4-NCOR/VP16-NR2E3 two-hybrid, luciferase; AID 602229;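 active = inhibition above the mean of all tested compounds plus 3 SD, cut at about 70% in these data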;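 also: higher means lower luciferase signal from less NR2E3 corepressor binding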
PG9 binder: binds the HIV-1 gp120 antibody PG9; TR-FRET gp120-PG9 antibody binding; inhibition, % at 6.7 µM; actives 0.43% (n = 360,000); AID 624416; in the data active = inhibition above about 8.5%
Rev-erbA mod: modulators of human Rev-erb alpha DNA binding. actives 0.79% (n = 370,000). activity, % at 10 µM. Rev-erbα–FITC-DNA binding, fluorescence polarization, 90 min. P20393;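 active = activity above about 14%, limit read from the data; passing the limit was not always enough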
Target sequence (P20393 whole entry, looked up): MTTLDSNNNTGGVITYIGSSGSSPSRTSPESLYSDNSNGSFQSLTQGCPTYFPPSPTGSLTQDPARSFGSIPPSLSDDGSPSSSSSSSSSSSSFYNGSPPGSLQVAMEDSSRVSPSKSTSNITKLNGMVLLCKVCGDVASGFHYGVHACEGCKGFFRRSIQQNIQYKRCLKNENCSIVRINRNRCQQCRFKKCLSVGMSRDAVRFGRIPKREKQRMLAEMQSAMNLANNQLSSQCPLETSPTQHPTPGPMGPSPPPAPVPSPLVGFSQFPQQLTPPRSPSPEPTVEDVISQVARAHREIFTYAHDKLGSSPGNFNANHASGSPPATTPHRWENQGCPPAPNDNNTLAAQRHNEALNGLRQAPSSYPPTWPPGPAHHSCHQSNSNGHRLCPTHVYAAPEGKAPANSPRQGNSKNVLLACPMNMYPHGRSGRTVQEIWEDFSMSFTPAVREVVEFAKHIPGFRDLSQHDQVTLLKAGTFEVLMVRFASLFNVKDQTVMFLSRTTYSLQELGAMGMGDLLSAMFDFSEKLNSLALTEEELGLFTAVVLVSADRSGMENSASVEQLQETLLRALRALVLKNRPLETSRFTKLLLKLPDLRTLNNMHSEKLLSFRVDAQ
NR2E3 ag-2: agonists of human nuclear receptor NR2E3 | Q9Y5X4 | GST-NR2E3/biotin-RetCOR TR-FRET, 1536-well | inhibition of corepressor binding, % at 4.78 µM | actives 0.12% (n = 320,000) | AID 2300;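 active = percent inhibition above the cutoff of mean plus 3 SD of all tested compounds, set per screening campaign, cut at about 20% in these data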
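system = GST-tagged NR2E3 plus biotinylated RetCOR corepressor | input = 1.35 nM GST-NR2E3 | also added = 7 nM biotin-RetCOR | schedule = 5 h incubation at 4 °C | measured by = TR-FRET with europium anti-GST and streptavidin-D2, 340 nm excitation | read-out = percent loss of FRET ratio relative to control wells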
NR2E3 ag confirm: NR2E3 agonism confirmed in two-hybrid assay | shares compounds with NR2E3 ag-1 | CHO-S mammalian two-hybrid NR2E3-NCOR, luciferase luminescence | inhibition, % at 3.98 µM | actives 51% (n = 2,300);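 active = average inhibition above a cutoff equal to the mean inhibition of all tested compounds plus one SD, cut at about 70% in these data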
VP16 counter: GAL4-VP16 reporter inhibition in NR2E3 agonist counterscreen; shares compounds with NR2E3 ag-1; CHO-S GAL4-VP16 luciferase reporter, luminescence; inhibition, % at 3.98 µM; actives 29% (n = 2,300); AID 624379;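 active = mean inhibition above a cutoff equal to the average over all tested compounds plus one standard deviation, cut at about 70% in these data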;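 also: luciferase from a UAS reporter driven by GAL4-VP16 transactivation; higher means less reporter light so more repression of VP16 activity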
Each line names hits and unclear results; the compound was inactive in the other large screens (follow-up assays come after a bar, where shown).

COC(=O)c1cc2ccccn2c2c(C(=O)OC)c(C(=O)OC)cc1-2	none
CNc1sc(C(=O)c2cccs2)c(N)c1-c1nc2ccccc2s1	none | NR2E3 ag confirm inactive | VP16 counter inactive
CC(Oc1ccc(Br)cc1)c1nc2c3ccccc3nc(=S)n2[nH]1 (centres undefined)	NR2E3 ag-1 83 | NR2E3 ag confirm 89 | VP16 counter inactive
Cc1cccc(NC2=C/C(=N/S(=O)(=O)c3cccs3)c3ccccc3C2=O)c1	none
c1ccc2oc(Cc3ccc(Cc4nc5ccccc5o4)cc3)nc2c1	none
CC(C)OC(=O)c1cccnc1N1CCN(c2cccc(Cl)c2)CC1	none
O=C1C(Nc2ccc(O)cc2)=C/C(=N/S(=O)(=O)c2cccs2)c2ccccc21	NR2E3 ag-1 103.3 (no result: NR2E3 ag-2) | NR2E3 ag confirm 100.4 | VP16 counter 99.4
O=C(CSc1cccc[n+]1[O-])c1cc2ccccc2o1	NR2E3 ag-1 77.9 (no result: PG9 binder, Rev-erbA mod) | NR2E3 ag confirm inactive | VP16 counter inactive
O=C(Nc1ccc(N2CCN(C(=O)c3ccco3)CC2)cc1)c1ccc2c(c1)OCO2	none | NR2E3 ag confirm inactive | VP16 counter inactive
Cc1ccc(CN2C(=O)N/C(=C\c3ccc(N4CCOCC4)cc3)C2=O)cc1	none
COc1ccc(NS(=O)(=O)c2ccc(N3CCCCC3)c(N)c2)cc1	NR2E3 ag-1 92.0 | NR2E3 ag confirm 95.1 | VP16 counter 85.6
Cc1cc(NC(=O)CSc2[nH]c(=O)cc(C(F)(F)F)c2C#N)no1	none
COc1ccccc1P(=O)(Cc1ccccc1[N+](=O)[O-])c1ccccc1 (centres undefined)	none
Cc1cc(C)n2c(Nc3c(C)cccc3C)c(-c3ccccn3)nc2n1	none (no result: NR2E3 ag-2)
CC(C)N1CC(C(=O)Nc2nc3ccccc3s2)CC1=O (centres undefined)	none
O=C(c1ccc(N2CCN(C(=O)c3ccc(F)cc3F)CC2)cc1)c1cccc(F)c1	none
COc1ccccc1NC(=O)c1nnn(CC(=O)Nc2cc(C)cc(C)c2)c1N	none
CCCn1nc(Oc2nc(NCC)nc(NCC)n2)ccc1=O	none
CNC(=O)CCc1nc(-c2ccc(C(C)(C)C)cc2)no1	none | NR2E3 ag confirm 71 | VP16 counter 76
COc1ccc(C2=NN(C(=O)CSc3ncccn3)C(c3ccc(C)cc3)C2)cc1 (centres undefined)	none
C/C(=N\NC(=S)NC1CCCCC1)c1ccc(O)cc1	none
CCN(CC)S(=O)(=O)c1ccc(N2CCOCC2)c(NS(=O)(=O)c2cc(C(C)(C)C)ccc2C)c1	none | NR2E3 ag confirm inactive | VP16 counter inactive
S=C(NCc1ccccn1)Nc1cccc(Cl)c1	none
COCCCNC(=O)c1ccc(CSCc2ccc(C)cc2)o1	none
NC(=O)c1ccccc1OCC(=O)N1CCC(Cc2ccccc2)CC1	NR2E3 ag-1 77 | NR2E3 ag confirm 92 | VP16 counter 74
O=C1C(=O)N(Cc2ccncc2)C(c2cccc(O)c2)/C1=C(\O)c1ccc2c(c1)OCCO2 (centres undefined)	none
O=C(NCc1ccc(C(F)(F)F)cc1)c1ccc(-c2ccc(F)c(F)c2)c2ccoc12	none (no result: NR2E3 ag-2)
CCOC(=O)CC(=O)COc1nc2cc3c(nc2o1)CCCC3	none
COc1ccc2oc(=O)c(-c3nnc(N)s3)cc2c1	none
CCc1cc(=O)oc2cc(C)cc(OCC(=O)N3CCC(C(=O)O)CC3)c12	none
CCn1c(SCC(=O)c2cc(C)n(-c3ccc(C(=O)OC)cc3)c2C)nnc1-c1cccnc1	none
Cc1ccc(Cl)cc1NC(=O)Cn1cc(C(F)(F)F)cc(Cl)c1=O	none
CCCCCC(=O)N/N=C(\C)c1ccccn1	none
NC(=S)NN=Cc1nccc2c(C(F)(F)C(F)(F)C(F)(F)F)cccc12	NR2E3 ag-1 87 (no result: NR2E3 ag-2) | NR2E3 ag confirm inactive | VP16 counter inactive
Cc1cc(C)n(CCC(=O)N/N=C/c2ccc(O)cc2O)n1	none
CCc1cccc(CC)c1NC(=O)/C(C#N)=C/c1ccccc1C(F)(F)F	NR2E3 ag-1 75 | NR2E3 ag confirm inactive | VP16 counter inactive
CN(Cc1cccc(F)c1)C(=O)c1cccc(S(=O)(=O)N2CCN(Cc3ccccc3)CC2)c1	none | NR2E3 ag confirm inactive | VP16 counter inactive
C[C@@H]1CN([C@H](C)CO)C(=O)c2cc(Br)cnc2O[C@@H]1CN(C)Cc1ccc(F)cc1	none (no result: NR2E3 ag-2)
O=C(NCC(=O)N1CCN(c2ccccc2F)CC1)c1ccco1	none (no result: NR2E3 ag-2)
O=C(NCc1ccncc1)c1ccc(-c2ccc(F)c(F)c2)c2ccoc12	NR2E3 ag-1 84.1 (no result: NR2E3 ag-2) | NR2E3 ag confirm 96.2 | VP16 counter 82.2
Cc1ccc(-c2nnn3c2nc(Cl)c2ccccc23)cc1	none (no result: NR2E3 ag-2)
COc1ccc(/C(C)=N/NC(=S)NCCc2ccccc2)cc1	none | NR2E3 ag confirm inactive | VP16 counter inactive
CC(=NNC(=S)Nc1cccc(Cl)c1)c1ccccn1	NR2E3 ag-1 95 (no result: NR2E3 ag-2) | NR2E3 ag confirm inactive | VP16 counter inactive
Nc1ncnc2c1cnn2-c1ccccc1	none
CC1C/C(=N\NC(=S)NCc2ccccc2)CC(C)(C)C1 (centres undefined)	none | NR2E3 ag confirm inactive | VP16 counter inactive
C/C(CCc1ccccc1)=N\NC(=O)C(=O)Nc1cccc(Cl)c1	none
O=S(=O)(c1ccc2c(c1)C(O)c1ccccc1CC2)C(F)(F)F (centres undefined)	none | NR2E3 ag confirm inactive | VP16 counter inactive
C/C(=N/OCC(=O)NCCCCCCNC(=O)CO/N=C(/C)c1cccs1)c1cccs1	none
COc1ccc(OC)c(Nc2nc(-c3c(C)nc4ncccn34)cs2)c1	none | NR2E3 ag confirm inactive | VP16 counter inactive
CCOc1ccc(Nc2ccc([N+](=O)[O-])c3nonc23)cc1	none
Cc1ccc(C(=O)Nc2cccc(-c3cnc4ccccc4n3)c2)cc1	none
COc1ccc(CCNC(=O)c2cc3cc(Cl)ccc3nc2N)cc1OC	none (no result: PG9 binder, Rev-erbA mod, NR2E3 ag-2) | NR2E3 ag confirm inactive | VP16 counter inactive
COc1ccccc1-c1nc2c3ccccc3nc(=S)n2[nH]1	none
O=C(CSc1ccc(-c2ccc(Cl)cc2)nn1)N1CCCc2ccccc21	none
Cc1ccc(CNc2nc(NCc3ccccc3)nc3ccsc23)c(C)c1	NR2E3 ag-1 74.1 (no result: NR2E3 ag-2) | NR2E3 ag confirm inactive | VP16 counter inactive
CC(C)(C)c1ccc(-c2noc(CCC(=O)NCC3CCCO3)n2)cc1 (centres undefined)	NR2E3 ag-1 83 | NR2E3 ag confirm 73 | VP16 counter inactive
COC(=O)c1ccc(-n2nnnc2SCC(=O)Nc2cc(OC)ccc2OC)cc1	none
CCCCn1c(=O)[nH]c(=O)c2c1nc(-c1ccccc1F)n2Cc1ccccc1	none
O=c1cc(CN2CCCC2)c2ccccc2o1	none (no result: NR2E3 ag-1, NR2E3 ag-2)
N#Cc1ccc(NC(=O)Cn2cnc(S(=O)(=O)N3CCOCC3)c2)cc1	none (no result: PG9 binder, Rev-erbA mod)
Cn1cc(C(=O)c2ccc(Cl)cc2)cc1-c1nc2ccccc2n1C	none | NR2E3 ag confirm inactive | VP16 counter inactive
